m5-HT2A agonist = activates the mouse 5-HT2A serotonin receptor | CHO-K1 mHTR2A beta-arrestin complementation, luminescence; percent of 30 µM serotonin response | activation, % at 7.6 µM | 360,000 compounds, 0.66% hits;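 active means activation above a run cutoff, the mean activation of all tested compounds plus 3 SD, cut at about 14% in these data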;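 further: 0% = plate median of compound wells and 100% = 30 µM serotonin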
Target sequence (P35363 whole entry, looked up): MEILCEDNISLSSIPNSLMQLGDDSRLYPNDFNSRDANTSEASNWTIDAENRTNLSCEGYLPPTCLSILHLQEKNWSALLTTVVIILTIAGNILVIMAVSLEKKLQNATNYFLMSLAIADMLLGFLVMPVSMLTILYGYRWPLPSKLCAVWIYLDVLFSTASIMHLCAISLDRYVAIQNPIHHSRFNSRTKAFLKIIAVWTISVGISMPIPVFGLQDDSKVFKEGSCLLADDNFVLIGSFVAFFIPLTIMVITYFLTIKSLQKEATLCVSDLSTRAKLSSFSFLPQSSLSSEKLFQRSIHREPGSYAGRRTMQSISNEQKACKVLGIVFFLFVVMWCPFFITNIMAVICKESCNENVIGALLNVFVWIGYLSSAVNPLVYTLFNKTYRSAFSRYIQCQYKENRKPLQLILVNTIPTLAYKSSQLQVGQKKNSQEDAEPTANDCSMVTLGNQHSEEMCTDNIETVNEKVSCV
MC4R antag cAMP = human MC4R antagonism in cAMP assay; inhibition, % at 6.5 µM; AID 540295; 360,000 compounds, 0.48% hits; P32245; MC4R-expressing cells, MTII-stimulated cAMP, LANCE TR-FRET;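 active means inhibition above its plate's cutoff, the mean of tested wells on that plate plus 3 SD, cut at about 29% in these data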;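 further: 0% = Melanotan II alone and 100% = Melanotan II plus saturating MCL0020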
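Assay system: human MC4R-expressing U2OS cells; reagent: Melanotan II stimulation of cells; dosing: 6.5 µM single dose; timing: compound 30 min, challenge 1 h, detection 1 h; signal: TR-FRET cAMP assay; replicates: one well per compound, no replicates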
MC4R ag barr = human MC4R agonism via beta-arrestin; P32245; U2OS MC4R beta-arrestin complementation, luminescence; percent of melanotan II response, DMSO zero; activation, % at 8.9 µM; 360,000 compounds, 0.98% hits;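 active means activation above a per-plate cutoff, the mean activation of sample wells on that plate plus 3 SD, cut at about 8% in these data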
AHR act = activates the human aryl hydrocarbon receptor; AHR-responsive luciferase reporter cells, luminescence; activation, % at 5 µM; P35869; 320,000 compounds, 2.5% hits; AID 2796; in the data active means activation above about 47%;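 further: 0% = vehicle wells and 100% = reference agonist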
GAA850 FXN act = frataxin GAA850 promoter activation; HEK293 lucGAA850 FXN promoter luciferase reporter, 24 h; percent of 10 µM SAHA response; activation, % at 6 µM; 360,000 compounds, 0.56% hits;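 active means activation above the average of all compounds screened plus 3 SD, cutoff fixed separately per campaign, cut at about 7.5% in these data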;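 further: 0% = DMSO wells and 100% = 10 µM SAHA wells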
MC4R barr conf = human MC4R beta-arrestin agonism confirmation; AID 602192; shares compounds with MC4R ag barr; U2OS MC4R beta-arrestin recruitment, luminescence; scaled DMSO 0%, Melanotan II 100%; activation, % at 8.9 µM; 2,400 compounds, 31% hits;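 active means mean activation across replicates above the hit cutoff set in the earlier primary screen, cut at about 8% in these data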
MOR-DOR barr ag = OPRM1-OPRD1 heterodimer agonism counter-screen. shares compounds with MC4R ag barr. activation, % at 9.2 µM. AID 602194. U2OS PathHunter beta-arrestin, beta-gal luminescence; percent of deltorphin B response, DMSO zero. 2,400 compounds, 5.8% hits;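 active means mean activation across replicates exceeds the hit threshold derived in the earlier primary screen, cut at about 18% in these data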;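 further: 100% = deltorphin B at 0.9 µM final and 0% = DMSO alone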
Starred values were filed as active, the others as inactive; x = no result shown; ! = not confirmed by another sample. Hits are enriched below; roughly 4.7% of the tested compounds scored in any of these assays.

SMILES | m5-HT2A agonist | MC4R antag cAMP | MC4R ag barr | AHR act | GAA850 FXN act | MC4R barr conf | MOR-DOR barr ag
Cc1ccc(-c2nc(N/N=C/c3cccc([N+](=O)[O-])c3)c3ccccc3n2)cc1 | 8 | 8 | 1 | 14 | 0 | x | x
Cc1ccc(/C=C/C(=O)Nc2nnc(SCc3ccc(C#N)cc3)s2)o1 | 3 | 9 | 51* | 3 | 0 | 0 | 4
CC(C)CC(N)c1csc(Nc2ccc(C(F)(F)F)cn2)n1 (stereo not given) | 0 | -1 | 10* | x | -2 | 26* | 13
COc1ccc(C2=NN(C(=O)c3cccs3)C(c3ccccc3O)C2)cc1 (stereo not given) | 1 | -6 | 13* | -7 | 1 | 16* | 5
Cc1ccc(NC(=S)N/N=C/c2ccc(Cl)c([N+](=O)[O-])c2)cc1 | 1 | 28 | 21* | 7 | -1 | 5 | 3
CC(C)NC(=O)C1(C)CCCN1C(=O)c1ccc2c(c1)C(C)(C)CCC2(C)C (stereo not given) | 7 | -3 | 1 | x | 0 | x | x
FC(F)(F)c1nnc2c(Sc3ccccc3)nc3ccccc3n12 | 0 | 21 | -4 | 16 | 1 | x | x
COc1cccc(-c2cc(C(=O)Nc3ccc4c(c3)OCO4)no2)c1 | -7 | -7 | 16* | -5 | 1 | 3 | 10
O=C(COC(=O)CC1CCCC1)Nc1ccccc1[N+](=O)[O-] | -5 | 7 | 4 | 15 | -1 | x | x
CCOC(=O)N1CCN(C(=O)COC(=O)C2CCN(S(=O)(=O)c3c(Cl)cccc3Cl)CC2)CC1 | -5 | 1 | -3 | -1 | -1 | x | x
CN1CCN(Cc2nc3ccccc3c(=O)n2Cc2nc(-c3ccc4ccccc4c3)cs2)CC1 | 0 | 1 | 9.7*! | 2 | -6 | 13* | 12
NS(=O)(=O)c1cccc(NC(=O)CN2C(=O)C(=O)N(Cc3ccccc3)C2=O)c1 | 2 | 10 | -3 | -1 | 2 | x | x
Fc1ccc2[nH]c3c(NCc4ccccc4)ncnc3c2c1 | 6 | 20 | -3 | 11 | 2 | x | x
COc1ccccc1CN(C)C(=O)c1cc(S(=O)(=O)N2CCCCCC2)ccc1OC | -6 | 10 | 0 | x | -2 | x | x
COc1cc(OC)cc(C(=O)OCC(=O)Nc2ccc(N3CCCCC3)cc2)c1 | 3 | -2 | 13* | 5 | 1 | 2 | 10
COc1cc(-c2cc(NC(C)=O)c3ncc(-c4ccc(F)cc4)n3c2)cc(OC)c1OC | -4 | 17 | 12* | x | 2 | 8.6* | 4
COc1cc2nc(SCC(=O)NCc3ccco3)n(Cc3ccc(Cl)cc3)c(=O)c2cc1OC | -5 | -2 | 13* | 14 | -4 | -2 | 11
O=C(Nc1nnc(SCc2ccc(F)cc2)s1)c1ccc2ncsc2c1 | 5 | 4 | 17* | x | 3 | -1 | 3
COc1ccc(-c2cc(NC=O)c3ncc(-c4ccc(C(C)=O)cc4)n3c2)cn1 | 0 | 3 | 17* | x | -6 | 16* | 4
CCN1CCN(c2cc(N3CCc4ccccc4C3)c(F)cc2[N+](=O)[O-])CC1 | -7 | -6 | 15* | 31 | -1 | 14* | 15
CC(OC(=O)Cn1[nH]c(=O)c2ccccc2c1=O)C(=O)c1ccccc1 (stereo not given) | -1 | -3 | 3 | 4 | 3 | x | x
O=C(O)CCCN1C(=O)/C(=C/c2cn(-c3ccccc3)nc2-c2cccs2)SC1=S | 0 | 19 | 9.9* | x | 4 | 6 | 1
O=C(CN1CCN(c2ccccn2)CC1)N1CC(O)CO1 (stereo not given) | 7 | 4 | 0 | -3 | 2 | x | x
O=C(NCCc1c[nH]c2ccccc12)Nc1cccc2ccccc12 | -1 | 6 | 1 | 1 | -1 | x | x
Cc1nn(Cc2ccccc2)c(C)c1C(=O)NCCN1C(=O)S/C(=C\c2ccccc2)C1=O | 0 | 1 | 11* | 18 | -2 | 1 | 1
SMILES | m5-HT2A agonist | MC4R antag cAMP | MC4R ag barr | AHR act | GAA850 FXN act | MC4R barr conf | MOR-DOR barr ag
COc1ccc(-c2csc(NC(=O)c3nc(-c4ccccc4)oc3C)n2)cc1 | 9 | -3 | 12* | 8 | 3 | 2 | 4
CC(C)(C)C(=O)/C=c1\[nH]c(=O)/c(=C\c2ccc(F)cc2)s1 | -3 | 11 | 2 | 32 | 0 | x | x
O=C(N/N=C/c1cc([N+](=O)[O-])ccc1O)c1c[nH]c2ccccc12 | 1 | 27 | 0 | 21 | -1 | x | x
CCc1nc2ccc(C(=O)Nc3cc(-c4ccccc4)ccc3OC)cn2c1N(C)C(=O)c1cccc(OC)c1 | 2 | 18 | -2 | x | -7 | x | x
Cc1ccc(S(=O)(=O)N2C[C@H]3C(=O)C[C@@H](c4cccc(Cl)c4)N(S(=O)(=O)c4ccc(C)cc4)[C@H]3C[C@H]2c2ccc(Cl)cc2)cc1 | 4 | -2 | 1 | x | -2 | x | x
Cc1cc2c(c(=O)o1)C(c1cccs1)C(C#N)=C(N)O2 (stereo not given) | 3 | 19 | 0 | 1 | 0 | x | x
COc1ccc(NC(=O)COC(=O)Cc2cccs2)cc1Cl | 2 | 9 | -2 | x | 2 | x | x
O=C(NNc1nc2c(F)cc(F)cc2s1)C1=COCCO1 | 2 | 24 | -2 | 3 | 0 | x | x
NC(CCc1ccccc1)c1csc(Nc2ccc(C(F)(F)F)cn2)n1 (stereo not given) | 0 | -7 | 17* | x | 2 | 3 | 11
Cc1ccc(/C=C/C(=O)Nc2cc(C)on2)cc1 | -3 | 5 | 19* | 5 | 2 | 2 | 6
O=C(COC(=O)/C=C/c1cccc(C(F)(F)F)c1)NC(=O)NCc1ccco1 | -8 | -5 | 15* | 1 | 0 | 3 | 7
COc1cccc(/C=C2/Oc3ccccc3N(CC(=O)NCC3CCCO3)C2=O)c1 (stereo not given) | 7 | -1 | -1 | 1 | -3 | x | x
CCOC(=O)c1c(C)[nH]c(C(=O)OCc2ccccc2)c1C | -2 | 9 | 4 | 3 | 5 | x | x
COc1ccccc1N1CCN(Cc2cc(=O)c(OCC#N)co2)CC1 | -1 | 14 | -4 | 1 | -2 | x | x
O=C(/C=C/c1cccs1)Nc1nccs1 | -3 | -14 | -2 | 21 | 3 | x | x
CC1CCCC(NCC(O)COC(c2ccc(F)cc2)c2ccc(F)cc2)C1C (stereo not given) | -1 | 9 | 18* | 3 | -2 | 16* | 24*
COc1ccccc1/C=C1\SC(=S)N(CCC(=O)Nc2cc(C)on2)C1=O | -1 | 12 | -1 | -4 | 2 | x | x
CC(C)Oc1ccc(C(CCNCc2ccc(O)cc2)c2ccccc2)cc1 (stereo not given) | -13 | 2 | 12* | x | -4 | 24* | 24*
CCOC(=O)c1sc(N2C(=O)C(O)=C(C(=O)c3ccc(C)o3)C2c2ccc(OC)c(OC)c2)nc1C (stereo not given) | -3 | 28 | -4 | 10 | 2 | x | x
CC(OC(=O)c1cccc([N+](=O)[O-])c1)C(=O)NCc1ccc2c(c1)OCO2 (stereo not given) | 2 | -2 | -2 | 5 | 2 | x | x

Source: PubChem BioAssay
